According to ChEMBL document CHEMBL1156459, “Discovery of a small molecule antagonist of the parathyroid hormone receptor by using an N-terminal parathyroid hormone peptide probe” (Proc Natl Acad Sci U S A, 2007):
Square brackets hold non-standard residues; d marks the D form. Peptide text beside a SMILES is read from it. Nle = CCCC[C@H](N)C(=O)O; Aib = CC(C)(N)C(=O)O

Tests used:
[1] = biological target: T1, Parathyroid hormone/parathyroid hormone-related peptide receptor (Homo sapiens, UniProt Q03431); experiment: Activity at human PTH/PTH-related peptide receptor expressed in HEK293 cells assessed as induction of intracellular calcium mobilization; format: functional, cell-based
T1 sequence (Q03431 whole entry): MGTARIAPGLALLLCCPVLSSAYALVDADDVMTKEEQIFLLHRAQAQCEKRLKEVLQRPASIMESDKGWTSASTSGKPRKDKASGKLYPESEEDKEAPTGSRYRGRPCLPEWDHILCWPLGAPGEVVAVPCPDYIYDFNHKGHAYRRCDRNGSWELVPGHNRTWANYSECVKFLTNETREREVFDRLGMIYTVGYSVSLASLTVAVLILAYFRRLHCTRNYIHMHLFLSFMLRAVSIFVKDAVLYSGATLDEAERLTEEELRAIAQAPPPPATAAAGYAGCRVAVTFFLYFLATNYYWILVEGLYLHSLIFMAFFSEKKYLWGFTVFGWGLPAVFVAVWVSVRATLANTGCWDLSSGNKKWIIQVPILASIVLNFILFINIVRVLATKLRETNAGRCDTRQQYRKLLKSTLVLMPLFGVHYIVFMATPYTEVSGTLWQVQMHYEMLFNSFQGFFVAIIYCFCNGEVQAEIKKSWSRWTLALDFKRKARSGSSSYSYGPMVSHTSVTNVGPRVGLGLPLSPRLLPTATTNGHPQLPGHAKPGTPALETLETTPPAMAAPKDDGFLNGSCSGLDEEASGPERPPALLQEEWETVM

[2] = Stability in rat plasma assessed as half life; format: ADME, cell-free
Outline: (§1)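 Peptide incubated at 37°C in rat plasma or rat whole blood; half-life determined.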

[3] = Effect on Ptpn16 gene expression in rat UMR106 cells after 8 hrs by microarray analysis relative to control; format: functional
Outline: (§2)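 Rat UMR106 cells grown to confluency in DMEM/10% FBS, then moved to 0.1% FBS medium 24 h before treatment. Peptides (100 nM) were added to the medium for 2 or 8 h. Microarray profiling covered 8,799 reporters, with changes called at P < 0.01. Values are fold-change versus untreated control.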

[4] = biological target: T1, Parathyroid hormone/parathyroid hormone-related peptide receptor; experiment: Activity at human PTH/PTH-related peptide receptor expressed in HEK293 cells assessed as induction of luciferase activity by CRE-luciferase reporter assay; format: functional, cell-based
[5] = Effect on Bmp3 gene expression in rat UMR106 cells after 8 hrs by microarray analysis relative to control; format: functional; outline: as §2
[6] = Effect on IL18 gene expression in rat UMR106 cells after 2 hrs by real time PCR method relative to control; format: functional
Outline: (§3)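 Confluent UMR106 cells were serum-starved (0.1% FBS, 24 h) and then given peptide in the medium for 2 h. Transcripts were quantified by TaqMan real-time RT-PCR, with relative expression levels set from a serial-dilution standard. Expression is reported as change versus untreated control.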

[7] = Effect on c-fos gene expression in rat UMR106 cells after 2 hrs by microarray analysis relative to control; format: functional; outline: as §2
[8] = Effect on Pde4b gene expression in rat UMR106 cells after 2 hrs by microarray analysis relative to control; format: functional; outline: as §2
[9] = biological target: T1, Parathyroid hormone/parathyroid hormone-related peptide receptor; experiment: Activity at human PTH/PTH-related peptide receptor expressed in SAOS2 cells assessed as cAMP formation; format: functional, cell-based, SAOS-2
Outline: (§4)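 Nonconfluent cells grown at 37°C in DMEM with 10% FBS, refed 12–24 h before assay. Rinsed with warm PBS, detached with prewarmed EDTA (37°C, 5–10 min), spun at 300 × g for 5 min. Resuspended in HBSS/5 mM Hepes/0.1% BSA/0.5 mM IBMX, pH 7.4. cAMP read by AlphaScreen.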

[10] = biological target: T1, Parathyroid hormone/parathyroid hormone-related peptide receptor; experiment: Displacement of [125I]DPC-AJ1951 from PTH/PTH-related peptide receptor expressed in HKRK-B28 cells; format: cell-based
Outline: (§5)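 Whole HKRK-B28 cells plated at 30,000/well and incubated overnight at 37°C, 5% CO2. Incubated 3 h at room temperature, washed three times, bound radioactivity counted by scintillation.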

[11] = Stimulation of osteoclast-mediated bone resorption in fetal Sprague-Dawley rat radii/ulnae assessed as [45Ca]release measured on day 5; format: functional; conditions: 120 h
Outline: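 Fetal rat radii/ulnae prelabelled with 45Ca in utero, dissected and cultured. 45Ca released into the culture medium measured as the osteoclast-mediated resorption read-out.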

[12] = Effect on Pde4b gene expression in rat UMR106 cells after 8 hrs by microarray analysis relative to control; format: functional; outline: as §2
[13] = Stability in rat whole blood assessed as half life; format: ADME, tissue-based; outline: as §1
[14] = Stimulation of cell proliferation in neonatal CD1 mouse calivaria assessed as increase in [3H]thymidine incorporation; format: functional
[15] = Effect on Ptpn16 gene expression in rat UMR106 cells after 2 hrs by microarray analysis relative to control; format: functional; outline: as §2
[16] = biological target: T1, Parathyroid hormone/parathyroid hormone-related peptide receptor; experiment: Binding affinity to PTH/PTH-related peptide receptor expressed in HKRK-B28 cells; format: cell-based; outline: as §5
[17] = Effect on c-fos gene expression in rat UMR106 cells after 8 hrs by microarray analysis relative to control; format: functional; outline: as §2
[18] = Effect on Crem gene expression in rat UMR106 cells after 2 hrs by real time PCR method relative to control; format: functional; outline: as §3
[19] = Effect on Bmp3 gene expression in rat UMR106 cells after 2 hrs by real time PCR method relative to control; format: functional; outline: as §3
Rattus norvegicus = experiment: Increase in cAMP level in ovariectomized rat plasma after 30 mins at 1 mg/kg, sc relative to control; format: functional; conditions: route subcutaneous
[20] = Decrease in collagen synthesis in neonatal CD1 mouse calivaria bone assessed as [3H]proline incorporation; format: functional
[21] = Effect on Pde4b gene expression in rat UMR106 cells after 2 hrs by real time PCR method relative to control; format: functional; outline: as §3
[22] = Effect on IL18 gene expression in rat UMR106 cells after 8 hrs by microarray analysis relative to control; format: functional; outline: as §2
[23] = biological target: T1, Parathyroid hormone/parathyroid hormone-related peptide receptor; experiment: Displacement of [125I]DPC-AJ1951 from PTH/PTH-related peptide receptor expressed in HKRK-B28 cells in presence of SW106; format: cell-based; outline: as §5
[24] = Effect on Pthr1 gene expression in rat UMR106 cells after 2 hrs by microarray analysis relative to control; format: functional; outline: as §2
[25] = Effect on c-fos gene expression in rat UMR106 cells after 2 hrs by real time PCR method relative to control; format: functional; outline: as §3
[26] = Effect on Pthr1 gene expression in rat UMR106 cells after 8 hrs by microarray analysis relative to control; format: functional; outline: as §2
[27] = Effect on Pthr1 gene expression in rat UMR106 cells after 2 hrs by real time PCR method relative to control; format: functional; outline: as §3
[28] = Increase in trabecular bone mineral density in ovariectomized rat at 0.2 mg/kg, sc; format: functional, Trabecula; conditions: route subcutaneous
[29] = Effect on Ptpn16 gene expression in rat UMR106 cells after 2 hrs by real time PCR method relative to control; format: functional; outline: as §3
[30] = Effect on Crem gene expression in rat UMR106 cells after 2 hrs by microarray analysis relative to control; format: functional; outline: as §2
[31] = biological target: T2, Parathyroid hormone/parathyroid hormone-related peptide receptor (Rattus norvegicus, UniProt P25961); experiment: Activity at rat PTH/PTH-related peptide receptor expressed in rat UMR106 cells assessed as cAMP formation; format: functional, cell-based; outline: as §4
T2 sequence (P25961 whole entry): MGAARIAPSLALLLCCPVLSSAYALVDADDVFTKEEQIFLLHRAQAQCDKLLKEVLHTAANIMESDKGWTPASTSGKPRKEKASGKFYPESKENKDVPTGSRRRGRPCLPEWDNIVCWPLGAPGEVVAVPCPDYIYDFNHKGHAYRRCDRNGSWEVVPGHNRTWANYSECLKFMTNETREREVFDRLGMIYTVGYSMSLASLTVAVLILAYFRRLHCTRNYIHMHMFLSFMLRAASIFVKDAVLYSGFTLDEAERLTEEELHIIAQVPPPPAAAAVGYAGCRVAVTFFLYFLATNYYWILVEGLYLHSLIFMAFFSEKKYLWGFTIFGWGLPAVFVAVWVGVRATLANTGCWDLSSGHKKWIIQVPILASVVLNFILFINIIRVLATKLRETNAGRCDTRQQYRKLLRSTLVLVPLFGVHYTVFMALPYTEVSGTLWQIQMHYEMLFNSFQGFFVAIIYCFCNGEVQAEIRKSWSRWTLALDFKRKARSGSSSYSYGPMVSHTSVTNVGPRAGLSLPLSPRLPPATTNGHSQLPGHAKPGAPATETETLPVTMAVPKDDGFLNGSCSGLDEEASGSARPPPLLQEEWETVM

In the case of `CCCC[C@H](NC(=O)[C@H](CC(C)C)NC(=O)[C@H](CCC(N)=O)NC(=O)[C@@H](NC(=O)[C@H](CCC(=O)O)NC(=O)C(C)(C)NC(=O)[C@@H](NC(=O)C(C)(C)N)C(C)C)[C@@H](C)CC)C(=O)N[C@@H](Cc1cnc[nH]1)C(=O)N[C@@H](CCC(N)=O)C(=O)N[C@@H](CCCNC(=N)N)C(=O)N[C@@H](C)C(=O)N[C@@H](CCCCN)C(=O)N[C@@H](Cc1ccc(O)cc1)C(N)=O` (H-[Aib]V[Aib]EIQL[Nle]HQRAKY-NH2), the EC50 [1] is reported as 26 nM, the half-life [2] is reported as 20 min and the “fold change (FC)” value [3] is reported as 6. For the same compound, the EC50 [4] was 0.15 nM, the “fold change (FC)” value [5] was 4 and the “fold change (FC)” value [6] was 6. The “fold change (FC)” value [7] was 48, the “fold change (FC)” value [8] was 11 and the EC50 [9] was 2.2 nM. For the same compound, the IC50 [10] was 6.87 nM, the EC50 [11] was 30 nM and the “fold change (FC)” value [12] was 9. The half-life [13] was 15 min, the EC50 [14] was 6 nM and the “fold change (FC)” value [15] was 9. The Kd [16] was 21.6 nM, the “fold change (FC)” value [17] was 11 and the “fold change (FC)” value [18] was 5. The “fold change (FC)” value [19] was 14, the Activity (Rattus norvegicus) was 150% and the EC50 [20] was 0.2 nM. For the same compound, the “fold change (FC)” value [21] was 4, the “fold change (FC)” value [22] was 18 and the IC50 [23] was 55.4 nM. For the same compound, the “fold change (FC)” value [24] was -2, the “fold change (FC)” value [25] was 66 and the “fold change (FC)” value [26] was 3. For the same compound, the “fold change (FC)” value [27] was -2, the Activity [28] was 21% and the “fold change (FC)” value [29] was 15. For the same compound, the “fold change (FC)” value [30] was 13 and the EC50 [31] was 1.1 nM.
